Laboratory results reported in ChEMBL document CHEMBL1821590, “Novel dihydropyrimidines and its pyrazole derivatives: synthesis and pharmacological screening” (Eur J Med Chem, 2011).
In brackets after ≈: the same amount, converted by molar mass.

test system: Metaphire posthuma; experiment: Anthelmintic activity against Pheretima posthuma assessed as time taken for parasite death at 0.1% w/v; type: functional; conditions: not given
Summary of the method: (§1)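 Earthworms (Pheretima posthuma, spelled Perituma posthuma in text) exposed to test compounds at 0.1, 0.2 and 0.5% w/v. Albendazole served as standard, with an untreated control. Paralysis was recorded as the time until worms became motionless, then time to death was recorded, in minutes. Each value is the mean of three determinations with S.D.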

SMILES	Time [min]
Cn1c(NN)nc(-c2ccccc2Cl)c(C#N)c1=O	67.33
COc1ccc(-c2nc(SC)n(C)c(=O)c2C#N)cc1	78.22

test system: Staphylococcus aureus; experiment: Antimicrobial activity against Staphylococcus aureus at 25 ug/ml by agar plate diffusion technique; type: functional; conditions: read-out: IZ
Summary of the method: (§2)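 Agar plate diffusion against E. coli, P. aeruginosa, S. aureus and B. subtilis, with compounds at 25, 50 and 100 µg/mL. Streptomycin as standard.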

SMILES	zone of inhibition at 25 µg/mL [mm]
Cn1c(NN)nc(-c2ccccc2Cl)c(C#N)c1=O	12.8
COc1ccc(-c2nc(SC)n(C)c(=O)c2C#N)cc1	8.76

test system: Pseudomonas aeruginosa; experiment: Antimicrobial activity against Pseudomonas aeruginosa at 100 ug/ml by agar plate diffusion technique; type: functional; conditions: read-out: IZ; summary of the method: as §2

SMILES	zone of inhibition at 100 µg/mL [mm]
Cn1c(NN)nc(-c2ccccc2Cl)c(C#N)c1=O	15.4
COc1ccc(-c2nc(SC)n(C)c(=O)c2C#N)cc1	9.17

test system: Escherichia coli; experiment: Antimicrobial activity against Escherichia coli at 100 ug/ml by agar plate diffusion technique; type: functional; conditions: read-out: IZ; summary of the method: as §2

SMILES	zone of inhibition at 100 µg/mL [mm]
Cn1c(NN)nc(-c2ccccc2Cl)c(C#N)c1=O	13.1
COc1ccc(-c2nc(SC)n(C)c(=O)c2C#N)cc1	8.79

test system: Aspergillus niger; experiment: Antimicrobial activity against Aspergillus niger at 25 ug/ml by paper disc method; type: functional; conditions: read-out: IZ
Summary of the method: (§3)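 Paper disc method against A. niger and C. albicans, with compounds at 25, 50 and 100 µg/mL. Amphotericin-B as standard.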

SMILES	zone of inhibition at 25 µg/mL [mm]
Cn1c(NN)nc(-c2ccccc2Cl)c(C#N)c1=O	11.2
COc1ccc(-c2nc(SC)n(C)c(=O)c2C#N)cc1	11.6

test system: Bacillus subtilis; experiment: Antimicrobial activity against Bacillus subtilis at 25 ug/ml by agar plate diffusion technique; type: functional; conditions: read-out: IZ; summary of the method: as §2

SMILES	zone of inhibition at 25 µg/mL [mm]
Cn1c(NN)nc(-c2ccccc2Cl)c(C#N)c1=O	11.1
COc1ccc(-c2nc(SC)n(C)c(=O)c2C#N)cc1	11.7

test system: Pseudomonas aeruginosa; experiment: Antimicrobial activity against Pseudomonas aeruginosa at 50 ug/ml by agar plate diffusion technique; type: functional; conditions: read-out: IZ; summary of the method: as §2

SMILES	zone of inhibition at 50 µg/mL [mm]
Cn1c(NN)nc(-c2ccccc2Cl)c(C#N)c1=O	12.7
COc1ccc(-c2nc(SC)n(C)c(=O)c2C#N)cc1	8.84

test system: Metaphire posthuma; experiment: Anthelmintic activity against Pheretima posthuma assessed as time taken for parasite death at 0.5% w/v; type: functional; conditions: not given; summary of the method: as §1

SMILES	Time [min]
Cn1c(NN)nc(-c2ccccc2Cl)c(C#N)c1=O	60.86
COc1ccc(-c2nc(SC)n(C)c(=O)c2C#N)cc1	62.21

test system: not listed separately; experiment: Antioxidant activity assessed as inhibition of lipid peroxidation using egg lecithin liposomes incubated for 1 hr; type: functional; conditions: not given
Summary of the method: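 Egg lecithin (3 mg/mL, phosphate buffer pH 7.4) sonicated 10 min to form liposomes. Sample or ascorbic acid (12.5–100 µg/mL) added. Peroxidation induced with FeCl3 and L-ascorbic acid, 1 h at 37 °C. Stopped with HCl/TCA/TBA/BHA, boiled 15 min, centrifuged, supernatant read at 532 nm. Triplicate. % inhibition vs control. IC50 derived.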

SMILES	IC50 [µg/mL]
Cn1c(NN)nc(-c2ccccc2Cl)c(C#N)c1=O	57 (≈ 207 µM)
COc1ccc(-c2nc(SC)n(C)c(=O)c2C#N)cc1	53 (≈ 184 µM)

test system: Staphylococcus aureus; experiment: Antimicrobial activity against Staphylococcus aureus at 100 ug/ml by agar plate diffusion technique; type: functional; conditions: read-out: IZ; summary of the method: as §2

SMILES	zone of inhibition at 100 µg/mL [mm]
Cn1c(NN)nc(-c2ccccc2Cl)c(C#N)c1=O	19.3
COc1ccc(-c2nc(SC)n(C)c(=O)c2C#N)cc1	14.8

test system: Metaphire posthuma; experiment: Anthelmintic activity against Pheretima posthuma assessed as time taken for complete parasite paralysis at 0.5% w/v; type: functional; conditions: not given
Summary of the method: (§4)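 Earthworms (Pheretima posthuma) exposed to test solutions at 0.1, 0.2 and 0.5% w/v; time in minutes to complete paralysis (worms motionless) recorded. Albendazole as standard. Mean of three determinations ± S.D.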

SMILES	Time [min]
Cn1c(NN)nc(-c2ccccc2Cl)c(C#N)c1=O	45.38
COc1ccc(-c2nc(SC)n(C)c(=O)c2C#N)cc1	42.65

test system: Pseudomonas aeruginosa; experiment: Antimicrobial activity against Pseudomonas aeruginosa at 25 ug/ml by agar plate diffusion technique; type: functional; conditions: read-out: IZ; summary of the method: as §2

SMILES	zone of inhibition at 25 µg/mL [mm]
Cn1c(NN)nc(-c2ccccc2Cl)c(C#N)c1=O	8.41
COc1ccc(-c2nc(SC)n(C)c(=O)c2C#N)cc1	6.19

test system: Staphylococcus aureus; experiment: Antimicrobial activity against Staphylococcus aureus at 50 ug/ml by agar plate diffusion technique; type: functional; conditions: read-out: IZ; summary of the method: as §2

SMILES	zone of inhibition at 50 µg/mL [mm]
Cn1c(NN)nc(-c2ccccc2Cl)c(C#N)c1=O	15.9
COc1ccc(-c2nc(SC)n(C)c(=O)c2C#N)cc1	12.8

test system: Aspergillus niger; experiment: Antimicrobial activity against Aspergillus niger at 50 ug/ml by paper disc method; type: functional; conditions: read-out: IZ; summary of the method: as §3

SMILES	zone of inhibition at 50 µg/mL [mm]
Cn1c(NN)nc(-c2ccccc2Cl)c(C#N)c1=O	14
COc1ccc(-c2nc(SC)n(C)c(=O)c2C#N)cc1	12

test system: Candida albicans; experiment: Antimicrobial activity against Candida albicans at 50 ug/ml by paper disc method; type: functional; conditions: read-out: IZ; summary of the method: as §3

SMILES	zone of inhibition at 50 µg/mL [mm]
Cn1c(NN)nc(-c2ccccc2Cl)c(C#N)c1=O	17.9
COc1ccc(-c2nc(SC)n(C)c(=O)c2C#N)cc1	11.2

test system: Metaphire posthuma; experiment: Anthelmintic activity against Pheretima posthuma assessed as time taken for parasite death at 0.2% w/v; type: functional; conditions: not given; summary of the method: as §1

SMILES	Time [min]
Cn1c(NN)nc(-c2ccccc2Cl)c(C#N)c1=O	66.37
COc1ccc(-c2nc(SC)n(C)c(=O)c2C#N)cc1	72.67

test system: Bacillus subtilis; experiment: Antimicrobial activity against Bacillus subtilis at 100 ug/ml by agar plate diffusion technique; type: functional; conditions: read-out: IZ; summary of the method: as §2

SMILES	zone of inhibition at 100 µg/mL [mm]
Cn1c(NN)nc(-c2ccccc2Cl)c(C#N)c1=O	22.7
COc1ccc(-c2nc(SC)n(C)c(=O)c2C#N)cc1	19.1

test system: not listed separately; experiment: Antioxidant activity assessed as nitric oxide radical scavenging activity after 150 mins; type: functional; conditions: not given
Summary of the method: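 10 mM sodium nitroprusside (4 mL), PBS pH 7.4 (1 mL) and sample or ascorbic acid in DMSO (1 mL, 12.5–100 µg/mL), incubated 150 min at 25 °C. Nitrite detected with sulphanilic acid (5 min) then naphthylethylenediamine (30 min, diffused light). Read at […]. Triplicate. % inhibition = [1 − (Vt/Vc)] × 100. IC50 derived from it.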

SMILES	IC50 [µg/mL]
Cn1c(NN)nc(-c2ccccc2Cl)c(C#N)c1=O	62 (≈ 225 µM)
COc1ccc(-c2nc(SC)n(C)c(=O)c2C#N)cc1	73 (≈ 254 µM)

test system: Candida albicans; experiment: Antimicrobial activity against Candida albicans at 25 ug/ml by paper disc method; type: functional; conditions: read-out: IZ; summary of the method: as §3

SMILES	zone of inhibition at 25 µg/mL [mm]
Cn1c(NN)nc(-c2ccccc2Cl)c(C#N)c1=O	13.4
COc1ccc(-c2nc(SC)n(C)c(=O)c2C#N)cc1	9.33

test system: Aspergillus niger; experiment: Antimicrobial activity against Aspergillus niger at 100 ug/ml by paper disc method; type: functional; conditions: read-out: IZ; summary of the method: as §3

SMILES	zone of inhibition at 100 µg/mL [mm]
Cn1c(NN)nc(-c2ccccc2Cl)c(C#N)c1=O	19.4
COc1ccc(-c2nc(SC)n(C)c(=O)c2C#N)cc1	18

test system: Metaphire posthuma; experiment: Anthelmintic activity against Pheretima posthuma assessed as time taken for complete parasite paralysis at 0.2% w/v; type: functional; conditions: not given; summary of the method: as §4

SMILES	Time [min]
Cn1c(NN)nc(-c2ccccc2Cl)c(C#N)c1=O	52.38
COc1ccc(-c2nc(SC)n(C)c(=O)c2C#N)cc1	46.56

test system: Metaphire posthuma; experiment: Anthelmintic activity against Pheretima posthuma assessed as time taken for complete parasite paralysis at 0.1% w/v; type: functional; conditions: not given; summary of the method: as §4

SMILES	Time [min]
Cn1c(NN)nc(-c2ccccc2Cl)c(C#N)c1=O	50.65
COc1ccc(-c2nc(SC)n(C)c(=O)c2C#N)cc1	54.56

test system: not listed separately; experiment: Antioxidant activity assessed as potassium ferricyanide ion reducing power after 20 mins; type: functional; conditions: not given
Summary of the method: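 Oyaizu method. Samples or ascorbic acid in DMF (12.5–100 µg/mL) mixed with 0.2 M phosphate buffer pH 6.6 and 1% potassium ferricyanide, 20 min at 50 °C. 10% TCA added, centrifuged. Supernatant mixed with water and 0.1% FeCl3, read at 700 nm. % = [(Vt/Vc) − 1] × 100. IC50 derived.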

SMILES	IC50 [µg/mL]
Cn1c(NN)nc(-c2ccccc2Cl)c(C#N)c1=O	58 (≈ 210 µM)
COc1ccc(-c2nc(SC)n(C)c(=O)c2C#N)cc1	58 (≈ 202 µM)

test system: Candida albicans; experiment: Antimicrobial activity against Candida albicans at 100 ug/ml by paper disc method; type: functional; conditions: read-out: IZ; summary of the method: as §3

SMILES	zone of inhibition at 100 µg/mL [mm]
Cn1c(NN)nc(-c2ccccc2Cl)c(C#N)c1=O	21.4
COc1ccc(-c2nc(SC)n(C)c(=O)c2C#N)cc1	19.8

test system: Escherichia coli; experiment: Antimicrobial activity against Escherichia coli at 50 ug/ml by agar plate diffusion technique; type: functional; conditions: read-out: IZ; summary of the method: as §2

SMILES	zone of inhibition at 50 µg/mL [mm]
Cn1c(NN)nc(-c2ccccc2Cl)c(C#N)c1=O	10.1
COc1ccc(-c2nc(SC)n(C)c(=O)c2C#N)cc1	7.19

test system: Escherichia coli; experiment: Antimicrobial activity against Escherichia coli at 25 ug/ml by agar plate diffusion technique; type: functional; conditions: read-out: IZ; summary of the method: as §2

SMILES	zone of inhibition at 25 µg/mL [mm]
Cn1c(NN)nc(-c2ccccc2Cl)c(C#N)c1=O	9.26
COc1ccc(-c2nc(SC)n(C)c(=O)c2C#N)cc1	5.08

test system: Bacillus subtilis; experiment: Antimicrobial activity against Bacillus subtilis at 50 ug/ml by agar plate diffusion technique; type: functional; conditions: read-out: IZ; summary of the method: as §2

SMILES	zone of inhibition at 50 µg/mL [mm]
Cn1c(NN)nc(-c2ccccc2Cl)c(C#N)c1=O	15.1
COc1ccc(-c2nc(SC)n(C)c(=O)c2C#N)cc1	13.1

test system: not listed separately; experiment: Antiinflammatory activity assessed as inhibition of albumin denaturation at 100 ug/ml by UV-visible spectrophotometry; type: functional; conditions: not given
Summary of the method: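 Compounds dissolved in minimal DMF, diluted in PBS pH 7.4 (final DMF <2.5%). 1 mL test solution (100 µg/mL) plus 1 mL 1% albumin in PBS, 15 min at 27 ± 1 °C, then heated 10 min at 60 ± 1 °C. After cooling, turbidity read at 660 nm. % inhibition = [(Vt/Vc) − 1] × 100 against a no-drug control. Triplicate, averaged. Diclofenac standard.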

SMILES	inhibition [%]
Cn1c(NN)nc(-c2ccccc2Cl)c(C#N)c1=O	53.5
COc1ccc(-c2nc(SC)n(C)c(=O)c2C#N)cc1	21.3

test system: not listed separately; experiment: Antioxidant activity assessed as hydrogen peroxide scavenging activity after 10 mins; type: functional; conditions: not given
Summary of the method: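 H2O2 (20 mM) in PBS pH 7.4. 1 mL of sample or ascorbic acid in methanol (12.5–100 µg/mL) added to 2 mL H2O2 solution. A230 read after 10 min. % inhibition = [1 − (Vt/Vc)] × 100. Triplicate, averaged. IC50 derived from % inhibition across concentrations.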

SMILES	IC50 [µg/mL]
Cn1c(NN)nc(-c2ccccc2Cl)c(C#N)c1=O	46 (≈ 167 µM)
COc1ccc(-c2nc(SC)n(C)c(=O)c2C#N)cc1	48 (≈ 167 µM)
